Screens as filed in PubChem BioAssay.
Pf Dd2 inh: P. falciparum Dd2 growth inhibition | SYBR Green, 72 h; hits give low values | activity change, % at 10 µM | 94,000 compounds, 2.3% hits; in the data active means activity change below about -80%; inconclusive means no clear call, values can overlap the other calls
KDM4C inh: blocks human GASC-1 (KDM4C) demethylase activity; 96,000 compounds, 0.15% hits; Q9H3R0; GST-KDM4C 2-372, H3K9me3 peptide, LANCE TR-FRET; AID 720574; inhibition, % at 12.5 µM;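 active means mean replicate inhibition above about 25%, with at least 55% of replicates also reaching it, limit read from the data, passing the limit was not always enough; inconclusive means only one of those two conditions met; inactive means neither condition met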
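Compound: one test concentration per compound; Material: GST-GASC-1 enzyme fragment 2-372; Amount: GASC-1 enzyme at 10 nM final in reaction; Also added: H3K9me3 peptide substrate, Fe(II), 2-oxoglutarate; Technique: LANCE TR-FRET; Times: 30 min demethylation and 1 h detection at room temperature.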
IDH1 mut inh: blocks human IDH1 R132H reductase activity. diaphorase/resazurin fluorescence, 60 min. inhibition, % at 10 µM. 70,000 compounds, 0.18% hits; in the data active means inhibition above about 34%; inconclusive means no clear call, values can overlap the other calls; inactive means below about 11%;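 further: 0% = DMSO and 100% = no enzyme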
Target sequence (O75874 whole entry R132H): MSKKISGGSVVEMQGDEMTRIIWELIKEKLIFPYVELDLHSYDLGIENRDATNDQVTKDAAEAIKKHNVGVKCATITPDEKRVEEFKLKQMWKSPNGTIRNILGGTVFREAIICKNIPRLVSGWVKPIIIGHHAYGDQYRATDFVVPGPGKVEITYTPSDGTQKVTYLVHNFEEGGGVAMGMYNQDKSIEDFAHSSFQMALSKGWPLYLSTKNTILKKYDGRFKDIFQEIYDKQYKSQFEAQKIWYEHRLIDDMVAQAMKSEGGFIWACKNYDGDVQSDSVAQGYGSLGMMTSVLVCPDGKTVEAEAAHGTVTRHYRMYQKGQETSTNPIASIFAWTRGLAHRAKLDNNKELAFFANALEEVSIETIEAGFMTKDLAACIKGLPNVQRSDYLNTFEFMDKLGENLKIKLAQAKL
T cruzi growth-1: T. cruzi proliferation inhibition; inhibition, % at 8.34 µM; AID 624255; T. cruzi beta-gal in NIH3T3, GalScreen luminescence, 90 h; 77,000 compounds, 5.9% hits;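 active means mean inhibition above about 93%, with at least 55% of replicates each passing it, limit read from the data, passing the limit was not always enough; inconclusive means only one of those two conditions holds; inactive means neither condition holds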
T cruzi growth-2: blocks T. cruzi growth in NIH3T3 host cells; T. cruzi beta-gal in NIH3T3, GalScreen luminescence, 90 h; 5,600 compounds, 72% hits; shares compounds with T cruzi growth-1; inhibition, % at 8.35 µM; AID 651739;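 active means mean replicate inhibition above about 95% and at least 55% of replicates individually reaching it, limit read from the data; inconclusive means only one of the two criteria is met; inactive means neither criterion is met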
T cruzi growth-3: Trypanosoma cruzi proliferation inhibition. shares compounds with T cruzi growth-1. T. cruzi beta-gal in NIH3T3, GalScreen luminescence, 90 h. inhibition, % at 2.09 µM. 5,600 compounds, 21% hits. AID 651740;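 active means mean inhibition above about 95%, with at least 55% of replicates also reaching it, limit read from the data; inconclusive means meets just one of the two conditions; inactive means meets neither condition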;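 further: plate controls were neutral control median for no effect and positive control median for full effect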
NIH3T3 tox: NIH/3T3 (mouse) viability loss; shares compounds with T cruzi growth-1; NIH/3T3 viability, CellTiter-Glo ATP luminescence, 90 h; 5,600 compounds, 14% hits; cytotoxicity (signal decrease), % at 8.35 µM;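 active means mean signal decrease across replicates above about 35% based on untreated-well scatter, with enough replicates individually passing, limit read from the data; inconclusive means no rule stated though some were filed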;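 further: 0% = median of neutral control wells and 100% = median of positive control wells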
3T3 cytotox 2: cytotoxicity in mouse NIH/3T3 fibroblasts; NIH/3T3 viability, CellTiter-Glo ATP luminescence, 90 h; inhibition, % at 24.9 µM; 5,600 compounds, 56% hits; shares compounds with T cruzi growth-1; AID 651744;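 active means mean loss of cell viability signal at or above a set limit, and enough replicates individually reaching it; inconclusive means meets only the mean limit or only the replicate share; inactive means meets neither condition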;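 further: 0% = median of neutral control wells and 100% = median of positive control wells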
Starred values were filed as active, the others as inactive. An excerpt weighted towards active compounds, which were near 5.8% of everything screened.

What do the screens show for `CO[C@@H]1CN(C)C(=O)c2ccc(NC(C)=O)cc2OC[C@H](C)N(C(=O)c2ccccc2F)C[C@@H]1C`?
Pf Dd2 inh: -27.5; KDM4C inh: 1.2; T cruzi growth-1: -10.1

Results for C[C@H]1CN([C@@H](C)CO)S(=O)(=O)c2ccc(C#Cc3cccnc3)cc2O[C@@H]1CN(C)C ?
Pf Dd2 inh: -28.9; KDM4C inh: -1.4; IDH1 mut inh: 4.5; T cruzi growth-1: 10.5

How did Cc1noc(C)c1NC(=O)N(C)C[C@@H]1OCCCC[C@H](C)Oc2ccc(NS(=O)(=O)c3cccs3)cc2C(=O)N([C@H](C)CO)C[C@@H]1C do in these assays?
Pf Dd2 inh: -15.4; KDM4C inh: 1.0; IDH1 mut inh: 2.0; T cruzi growth-1: 42.0

How did C[C@@H]1CN([C@@H](C)CO)C(=O)Cc2cc(N(C)C)ccc2O[C@H]1CN(C)Cc1ccc(Oc2ccccc2)cc1 do in these assays?
Pf Dd2 inh: 4.9; KDM4C inh: 7.5; IDH1 mut inh: 0.1; T cruzi growth-1: 111.3*; T cruzi growth-2: 91.2; T cruzi growth-3: 114.7*; NIH3T3 tox: 7.4; 3T3 cytotox 2: 105.5*

What do the screens show for `COc1ccc(OC(=O)N(C)C[C@@H]2OCc3cn(nn3)CCCC(=O)N([C@H](C)CO)C[C@@H]2C)cc1`?
Pf Dd2 inh: 15.0; KDM4C inh: -0.7; IDH1 mut inh: -0.2; T cruzi growth-1: 112.6*; T cruzi growth-2: 42.1; T cruzi growth-3: -17.0; NIH3T3 tox: 5.1; 3T3 cytotox 2: 4.2

What do the screens show for `C[C@H](CO)N1C[C@H](C)[C@H](CN(C)C(=O)Nc2ccc(C(F)(F)F)cc2)Oc2c(NC(=O)c3nc4ccccc4s3)cccc2C1=O`?
Pf Dd2 inh: -55.3; KDM4C inh: 0.0; T cruzi growth-1: inconclusive; T cruzi growth-2: 102.7*; T cruzi growth-3: 87.0; NIH3T3 tox: 44.6*; 3T3 cytotox 2: 80.0*

Results for CN(C)CC(=O)N1CCCCN2[C@@H](CO)[C@@H](c3ccc(/C=C/c4ccccc4)cc3)[C@@H]2C1 ?
Pf Dd2 inh: -77.7; KDM4C inh: -0.4; T cruzi growth-1: 102.3*; T cruzi growth-2: 98.8*; T cruzi growth-3: 113.3*; NIH3T3 tox: 120.1*; 3T3 cytotox 2: 104.2*

How did C[C@H]1CN([C@@H](C)CO)S(=O)(=O)c2ccc(C#CCN(C)C)cc2O[C@H]1CN(C)C(=O)C1CCC1 do in these assays?
Pf Dd2 inh: -6.6; KDM4C inh: 6.5; IDH1 mut inh: -2.8; T cruzi growth-1: 105.0*; T cruzi growth-2: 101.9*; T cruzi growth-3: 91.3; NIH3T3 tox: -11.9; 3T3 cytotox 2: -2.5

How did C[C@@H]1CN([C@@H](C)CO)S(=O)(=O)c2ccc(-c3ccncc3)cc2O[C@H]1CN(C)C(=O)CC1CC1 do in these assays?
Pf Dd2 inh: -5.7; KDM4C inh: 5.4; IDH1 mut inh: 0.5; T cruzi growth-1: 118.1*; T cruzi growth-2: 84.4; T cruzi growth-3: 85.9; NIH3T3 tox: 3.2; 3T3 cytotox 2: inconclusive

Results for C[C@@H]1CN([C@@H](C)CO)S(=O)(=O)c2ccc(/C=C/c3ccccc3)cc2O[C@@H]1CN(C)C(=O)NC1CCCC1 ?
Pf Dd2 inh: -19.9; KDM4C inh: -1.7; IDH1 mut inh: 1.3; T cruzi growth-1: inconclusive; T cruzi growth-2: 101.8*; T cruzi growth-3: 81.7; NIH3T3 tox: 2.7; 3T3 cytotox 2: 25.5*

What do the screens show for `C[C@H](O)C#Cc1ccc2c(c1)O[C@H](CN(C)Cc1ccncc1)[C@@H](C)CN([C@@H](C)CO)S2(=O)=O`?
Pf Dd2 inh: -61.5; KDM4C inh: -0.9; T cruzi growth-1: 70.9

What do the screens show for `CO[C@H]1CN(C)C(=O)c2ccc(NS(=O)(=O)c3ccccc3C)cc2OC[C@@H](C)N(C)C[C@@H]1C`?
Pf Dd2 inh: -14.7; KDM4C inh: -0.4; IDH1 mut inh: 0.3; T cruzi growth-1: 47.8
